These results are taken from paper PMC2878397 (Journal of natural products, 2010).

One experiment deals with 9KB. Particulars: 9KB in vitro test system; cited from earlier work.
Another experiment concerns 9PS. Particulars: 9PS in vitro test system; cited from earlier work.
Another experiment has as its target T1, NF-κB p50 (Homo sapiens, UniProt P19838).
T1 sequence (P19838 1-433 limits assumed): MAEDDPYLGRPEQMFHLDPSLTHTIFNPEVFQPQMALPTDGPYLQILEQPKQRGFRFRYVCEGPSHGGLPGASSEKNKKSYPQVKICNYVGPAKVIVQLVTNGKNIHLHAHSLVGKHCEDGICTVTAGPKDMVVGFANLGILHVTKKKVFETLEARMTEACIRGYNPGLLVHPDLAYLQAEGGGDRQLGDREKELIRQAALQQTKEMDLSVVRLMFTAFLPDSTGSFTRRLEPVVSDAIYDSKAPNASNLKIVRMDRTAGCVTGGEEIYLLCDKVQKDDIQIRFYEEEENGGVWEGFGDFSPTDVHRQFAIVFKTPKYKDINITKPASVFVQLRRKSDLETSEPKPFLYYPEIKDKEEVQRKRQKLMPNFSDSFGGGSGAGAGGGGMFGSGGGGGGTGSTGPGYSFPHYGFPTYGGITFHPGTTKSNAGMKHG
As to the kind of experiment: Enzyme-based ELISA NF-κB p50 assay. It counts as biochemical. On the technique in general: An ELISA detects its analyte on a solid surface through an enzyme-linked reagent.

The next experiment has as its target NF-κB p65 (Homo sapiens, UniProt Q04206). The experiment in a line: Enzyme-based ELISA NF-κB p65 assay. It counts as biochemical.
In experiment [1] the test system is HT-29 human colon cancer cells. The experiment in a line: Cytotoxicity assay against HT-29 cells. In kind it is cell-based. Particulars: for cytotoxicity ED50: HT-29 cells, three days incubation, SRB; for IC50: Homo sapiens, HT-29, 72 h, read-out: cytotoxicity ED50. In outline: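 Trypsinized HT-29 cells seeded in 96-well plates with test compound in DMSO; DMSO-only wells as negative control, paclitaxel as positive control. Incubated 3 days at 37 °C, 5% CO2. Cells fixed, held 30 min at room temperature, water-washed, air-dried overnight, then stained with sulforhodamine B. Dye released in tris-base buffer, absorbance read at 515 nm. Cytotoxicity calculated against negative control, reported as ED50 (μM).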

In a further experiment the test system is P388 leukemia cells. To be noted: cited from earlier work.

Where two headings read alike, the source gives them in different places.

Chain of NF-κB p65 (Q04206 whole entry, one chain of several): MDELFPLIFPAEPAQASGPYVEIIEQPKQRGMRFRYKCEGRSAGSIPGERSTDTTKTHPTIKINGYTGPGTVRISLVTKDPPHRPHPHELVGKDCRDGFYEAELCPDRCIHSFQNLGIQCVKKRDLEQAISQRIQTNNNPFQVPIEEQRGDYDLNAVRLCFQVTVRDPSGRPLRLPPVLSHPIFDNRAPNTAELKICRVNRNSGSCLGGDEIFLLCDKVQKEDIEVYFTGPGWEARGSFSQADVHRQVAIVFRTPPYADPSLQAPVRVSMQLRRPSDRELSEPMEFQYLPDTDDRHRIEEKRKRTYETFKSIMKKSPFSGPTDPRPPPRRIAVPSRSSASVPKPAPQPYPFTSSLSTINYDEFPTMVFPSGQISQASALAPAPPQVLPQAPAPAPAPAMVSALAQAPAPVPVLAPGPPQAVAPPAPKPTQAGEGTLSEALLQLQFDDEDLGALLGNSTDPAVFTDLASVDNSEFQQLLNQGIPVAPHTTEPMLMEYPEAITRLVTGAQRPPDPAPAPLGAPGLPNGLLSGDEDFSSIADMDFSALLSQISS

In the case of “3-hydroxy-4,3′,5′-trimethoxy-trans-stilbene [Compound 9]”, the “cytotoxicity ED50” value in the experiment with 9KB is 0.01 µg/mL; in the experiment with 9PS it was 0.1 µg/mL; in experiment [1], 8.7 µM. For the same molecule, the IC50 at NF-κB p50 (read-out: NF-κB p50 inhibition IC50, HeLa nuclear extract, ELISA) was greater than 10 µM; at NF-κB p65 (read-out: NF-κB p65 inhibition IC50, HeLa nuclear extract, ELISA) it was greater than 10 µM.

Regarding `C=C(C)[C@H]1Cc2c(oc3c(CC=C(C)C)c(O)c(CC=C(C)C)c(O)c3c2=O)-c2c(O)cc(O)c(O)c21` [Compound 1, (5R)-5,6-dihydro-1,3,4,8,10-pentahydroxy-5-isopropenyl-9,11-bis(3-methyl-2-butenyl)-7H-benzo[c]xanthen-7-one], the values for the IC50 against NF-κB p50 and at NF-κB p65 were 2 µM and greater than 10 µM, respectively.

In the case of `C=C(C)c1cc2c(=O)c3c(O)c(CC=C(C)C)c(O)cc3oc2c2c1C(=O)C(O)=C(CC=C(C)C)C2=O` [Compound 3, 4,8,10-trihydroxy-5-isopropenyl-2,9-bis(3-methyl-2-butenyl)-7-benzo[c]xanthen-2,4,7-trione], the “cytotoxicity ED50” value in experiment [1] was greater than 10 µM.

As for `CC(C)=CCc1c(O)c(CC=C(C)C)c2oc3c(c(=O)c2c1O)C(C=C(C)C)Oc1cc(O)c(O)cc1-3` (stereo not shown) [Compound 4, 2,3,8,10-tetrahydroxy-6-(2-methylpropenyl)-9,11-bis(3-methyl-2-butenyl)-6H[1]benzopyrano[4,3-b]benzopyran-7-one], the IC50 at NF-κB p50 and against NF-κB p65 was greater than 10 µM in each case.

As to `CC1(C)C=Cc2cc3c(cc2O1)Oc1cc(O)ccc1C(O)=C3` [Compound 5, 2,2-dimethyl-2H-benzo{6,7-oxepino[3,2-g]}chromene-7,10-diol], the IC50 is greater than 10 µM at NF-κB p50, greater than 10 µM at NF-κB p65 and 10.7 µM in experiment [1].

As to `C=C(C)[C@H]1Cc2c(oc3cc(O)c(CC=C(C)C)c(O)c3c2=O)C2=C1C(=O)C(O)=C(CC=C(C)C)C2=O` [Compound 6, artonin O], the IC50 against NF-κB p50 and against NF-κB p65 was greater than 10 µM throughout.

For the molecule `C=C(C)[C@H]1Cc2c(oc3c4c(cc(O)c3c2=O)OC(C)(C)C=C4)-c2c(O)cc(O)c(O)c21` [Compound 7, artobiloxanthone], the IC50 at NF-κB p50 was 3.7 µM; against NF-κB p65, 2.3 µM. For the same molecule, in experiment [1], the “cytotoxicity ED50” value is greater than 10 µM.

Consider `CC1(C)C=Cc2c(cc(O)c3c(=O)c4c(oc23)-c2c(O)cc(O)c3c2C(C4)C(C)(C)O3)O1` (stereo not shown) [Compound 8, cycloartobiloxanthone], for which the IC50 on NF-κB p50 and at NF-κB p65 was greater than 10 µM each time.

For `CC(C)=CCc1c(-c2cc(O)c(O)cc2O)oc2c3c(cc(O)c2c1=O)OC(C)(C)C=C3` [artonin E], the “cytotoxicity ED50” value in the experiment with P388 leukemia cells was 0.06 µg/mL.

For the molecule `COc1cc(O)c2c(=O)c3cc4c5c(c(O)cc(O)c5c3oc2c1)OC4(C)C` [artonin K], the IC50 in experiment [1] is greater than 10 µM.
